Key:
Format in all cases: ADME
[1] = Acid base constant value for N4 atom; details: read-out: pKa4
Summary of the method: (§1)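 Potentiometric titration: the polyamine hydrochloride salt was first converted to the free amine by adding base, then titrated in 0.1 N KCl. Each nitrogen's pKa was estimated by a nonlinear least-squares computer fit of the titration curve. Fractions of the protonated species were then simulated from the measured pKa values.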

[2] = Acid base constant value for N3 atom; details: read-out: pKa3; summary of the method: as §1
[3] = Acid base constant value for N2 atom; details: read-out: pKa2; summary of the method: as §1
[4] = Acid base constant value for N1 atom; details: read-out: pKa1; summary of the method: as §1

| pKa [1] | pKa [2] | pKa [3] | pKa [4] | Compound |
| --- | --- | --- | --- | --- |
| 7.6 | 9.02 | 10.7 | 11.4 | C(CCNC1CCNCC1)CNC1CCNCC1 |
| 7.14 | 8.88 | 10.7 | 11.2 | C(CNC1CCNCC1)CNC1CCNCC1 |
| 9.1 | 10 | 10.8 | 10.9 | C(CCNCCC1CCNCC1)CNCCC1CCNCC1 |
| < 2 | < 2 | 9.14 | 9.55 | c1cc(NCCCNc2ccncc2)ccn1 |
| 8.72 | 9.57 | 10.4 | 11.2 | NCCCCNCCCCNCCCCN |
| 7.68 | 8.51 | 9.91 | 10.8 | CCNCCCNCCCNCCCNCC [BIS(ETHYL)NORSPERMINE] |
| 8.25 | 9.42 | 10.8 | 11.2 | CCNCCCNCCCCNCCCNCC [BIS(ETHYL)SPERMINE] |
| 8.91 | 9.73 | 10.8 | 11.1 | CCNCCCCNCCCCNCCCCNCC [DIETHYLHOMOSPERMINE] |
| 7.51 | 8.35 | 9.8 | 10.6 | NCCCNCCCNCCCN [THERMINE] |

From ChEMBL document CHEMBL1129465, “Polyamine analogue regulation of NMDA MK-801 binding: a structure-activity study” (J Med Chem, 1996)
